The target of test [1] is 5-hydroxytryptamine receptor 2B (Rattus norvegicus, UniProt P30994). Put plainly: Displacement of [3H]5-HT binding to serotonin receptor of rat fundus membranes. The note with it: read-out: pA2 (converted).
Test [2] concerns Rattus norvegicus. Briefly: Responses made on the DOM -appropriate lever as a percent of total responses; data was collected during the 2.5 min extinction session at 12 mg/kg dose. The class given is functional. Summed up: (§1)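 Male Sprague-Dawley rats trained to tell racemic DOM (1.0 mg/kg) from saline in a two-lever operant task (VI-15s schedule). Drug was given 15 min before a 2.5-min nonreinforced extinction session. The read-out was DOM-appropriate lever responses as % of total responses, with about 5 rats per dose. ED50 was taken from dose-response data by Finney's method.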

The subject of test [3] is Rattus norvegicus. Put plainly: Responses made on the DOM -appropriate lever as a percent of total responses; data was collected during the 2.5 min extinction session at 7 mg/kg dose. Type of test: functional. Summed up: as §1
The species entered for test [4] is Rattus norvegicus. Briefly: Mean responses per minute during the extinction session. The class given is functional. The essentials: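 Male Sprague-Dawley rats trained in a two-lever operant task to discriminate racemic DOM (1.0 mg/kg) from saline, given 15 min before a VI-15s reinforcement schedule. Test compound given by injection before a 2.5-min nonreinforced extinction session. Read-outs are DOM-lever responses as percent of total responses, and responses per minute. Values are means ±SEM over the animals responding; no responding was recorded as disruption.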

The target of test [5] is Serotonin (5-HT) receptor. Briefly: Evaluated for inhibition of specific [3H]5-HT receptor binding in rat cortex. Summed up: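 Rat cortex (dorsal to rhinal sulcus) from male Sprague-Dawley rats (150–200 g), pooled, homogenized in 0.05 M Tris-HCl pH 7.4, washed four times by centrifugation with a 37 °C 10-min incubation between washes. [3H]-5-HT binding done with varying test compound concentrations in 50 mM Tris pH 7.4, 10 μM pargyline, 4 mM CaCl2, 7 min at 37 °C. Filtered on glass fibre. Specific binding taken as the difference with 1 μM metergoline.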

The record followed here is ChEMBL document CHEMBL1122596, “Synthesis and evaluation of a novel series of N,N-dimethylisotryptamines” (J Med Chem, 1984).

The IC50 is the concentration that inhibits the measured activity by half.

Values joined by “and” are separate entries in the source; they are usually repeats but may differ in a detail not shown here. Identical values can stand only once.

Chain of 5-hydroxytryptamine receptor 2B (P30994 whole entry): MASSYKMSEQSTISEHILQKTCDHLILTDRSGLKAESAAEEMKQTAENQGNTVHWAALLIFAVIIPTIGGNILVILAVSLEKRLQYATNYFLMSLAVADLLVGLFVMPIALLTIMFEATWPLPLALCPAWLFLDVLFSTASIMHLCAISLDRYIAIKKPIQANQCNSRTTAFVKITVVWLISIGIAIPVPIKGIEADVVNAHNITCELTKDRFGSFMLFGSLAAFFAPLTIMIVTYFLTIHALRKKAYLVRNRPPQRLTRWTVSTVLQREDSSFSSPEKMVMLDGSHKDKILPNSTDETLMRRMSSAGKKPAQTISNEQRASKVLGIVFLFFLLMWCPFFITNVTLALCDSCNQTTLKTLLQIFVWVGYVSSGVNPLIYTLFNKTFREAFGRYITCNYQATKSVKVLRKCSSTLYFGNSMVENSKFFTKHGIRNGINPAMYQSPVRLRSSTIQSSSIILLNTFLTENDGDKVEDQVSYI

Take `CCN(CCN(C)C)c1ccccc1`: the Kb in test [1] is 537 nM. As to `CN(C)CCn1cnc2ccccc21`, the DOM in test [2] and in test [3] was 0% throughout. Further, the Response rate in test [4] was 12.6 and 15.2. For the same compound, the Kb in test [1] was 138 nM. On to `COc1ccc2c(CCN)c[nH]c2c1`, for which the IC50 in test [5] is on record as 630 nM. Take `COc1cccc2[nH]cc(CCN)c12`: the IC50 in test [5] came to 220 nM. Take `NCCC1CNc2ccccc21` (centres undefined): the Kb in test [1] was 2090 nM. Take `CN(C)CCN1CCc2ccccc21`: the Kb in test [1] is 269 nM.
